Source: PubChem BioAssay
A selection: hits, their analogues and other compounds. The true share with any hit is near 2.6%.
SIRT5 block = SIRT5 desuccinylase inhibitors, primary screen, biochemical, fluorescence imaging, single point, set 5; inhibition, % at 15 µM; AID 652115, 2013; hit rate 1.1% among 330,000; NAD-dependent protein deacylase sirtuin-5, mitochondrial (Homo sapiens), Q9NXA8; Purified SirT5, succinyl-peptide AMC, trypsin-coupled fluorescence; in the data active = inhibition above about 15%
Casp6 inh = human caspase-6 inhibitors, primary screen, biochemical, VEID-R110 fluorescence, single point, set 2. P55212. purified caspase-6, Z-VEID-R110 cleavage fluorescence. inhibition, % at 12.5 µM. hit rate 0.53% among 350,000;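 active = mean inhibition across replicates at least about 35%, with every replicate also reaching that limit, limit read from the data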;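 also: 0% = median of neutral control wells and 100% = no fluorescence left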
FGF22 binding = binders of human FGF22 protein, primary screen, FGF22 synaptogenesis inhibitor project, biophysical, thermal shift, single point. recombinant FGF22 thermal shift, SYPRO orange fluorescence; percent of sucrose octasulfate shift, DMSO zero. activity (Tm shift, normalised), % at 9.99 µM. hit rate 1.5% among 340,000. AID 651658, 2012;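 active = mean Tm shift, scaled 0 neutral to 100 positive control, at about 1.3% or above, every replicate too, limit read from the data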
NSD2 inh = NSD2 histone methyltransferase inhibitors, primary screen, biochemical, AlphaScreen, single concentration, set 2. NSD2 peptide methylation, 120 min. inhibition, % at 12.5 µM. hit rate 0.54% among 310,000. AID 743445, 2014; in the data active = inhibition above about 50%
Target sequence (O96028 whole entry, looked up): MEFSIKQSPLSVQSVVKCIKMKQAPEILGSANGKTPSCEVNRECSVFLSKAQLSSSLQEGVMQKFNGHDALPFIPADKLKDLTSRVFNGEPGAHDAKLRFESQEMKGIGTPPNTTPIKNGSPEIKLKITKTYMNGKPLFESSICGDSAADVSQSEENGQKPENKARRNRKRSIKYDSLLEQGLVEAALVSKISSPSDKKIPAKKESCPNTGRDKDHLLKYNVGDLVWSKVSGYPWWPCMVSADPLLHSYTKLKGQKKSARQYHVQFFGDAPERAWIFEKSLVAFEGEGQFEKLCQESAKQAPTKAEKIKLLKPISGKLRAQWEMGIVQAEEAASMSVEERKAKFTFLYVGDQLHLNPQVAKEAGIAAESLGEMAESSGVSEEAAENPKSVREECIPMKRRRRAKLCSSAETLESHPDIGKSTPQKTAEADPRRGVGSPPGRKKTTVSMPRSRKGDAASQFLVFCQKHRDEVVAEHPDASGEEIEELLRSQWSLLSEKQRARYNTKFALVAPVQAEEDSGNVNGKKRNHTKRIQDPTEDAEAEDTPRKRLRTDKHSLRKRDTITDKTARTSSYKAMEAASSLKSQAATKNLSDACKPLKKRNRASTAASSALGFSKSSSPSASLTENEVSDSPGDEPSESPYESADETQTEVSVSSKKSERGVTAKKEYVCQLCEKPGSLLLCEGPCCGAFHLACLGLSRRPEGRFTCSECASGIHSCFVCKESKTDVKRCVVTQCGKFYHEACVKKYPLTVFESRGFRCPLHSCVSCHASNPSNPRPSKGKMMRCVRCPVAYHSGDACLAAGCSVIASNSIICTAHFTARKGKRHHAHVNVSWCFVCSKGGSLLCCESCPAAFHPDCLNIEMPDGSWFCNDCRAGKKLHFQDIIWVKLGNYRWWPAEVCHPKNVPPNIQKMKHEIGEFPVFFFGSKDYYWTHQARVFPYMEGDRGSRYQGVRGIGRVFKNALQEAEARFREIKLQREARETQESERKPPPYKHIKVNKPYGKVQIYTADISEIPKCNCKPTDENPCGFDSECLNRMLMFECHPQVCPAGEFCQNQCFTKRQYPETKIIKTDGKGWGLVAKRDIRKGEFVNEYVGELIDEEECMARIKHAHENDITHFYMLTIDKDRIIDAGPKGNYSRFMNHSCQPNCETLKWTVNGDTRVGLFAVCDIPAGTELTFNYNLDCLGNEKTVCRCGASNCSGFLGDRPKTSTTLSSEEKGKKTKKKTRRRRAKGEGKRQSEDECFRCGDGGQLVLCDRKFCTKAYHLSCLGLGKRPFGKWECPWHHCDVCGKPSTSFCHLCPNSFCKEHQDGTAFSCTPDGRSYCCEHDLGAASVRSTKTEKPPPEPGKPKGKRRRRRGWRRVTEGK
UCH37 DUB inh = inhibitors of human UCH37 deubiquitinase, primary screen, biochemical, Ub-AMC cleavage, fluorescence. purified proteasome/UCH37. inhibition, % (no concentration beside the values). hit rate 0.33% among 330,000;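 active = mean inhibition over replicate wells above about 20%, limit read from the data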;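 also: 0% = compound-free wells with enzyme and 100% = wells lacking proteasome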
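Material: human UCH37 enzyme supplied as purified proteasome complex. Measure: % inhibition of Ub-AMC cleavage fluorescence. Medium: pH 7.4 Tris-HCl (50 mM) with ovalbumin, ATP-MgCl2, DTT. Times: 30 min preincubation with enzyme, 25 min cleavage at room temperature. Detection: AMC fluorescence intensity at 355/460 nm.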
Numbers without * were called inactive; i = inactive; . = no result given.

SMILES	SIRT5 block	Casp6 inh	FGF22 binding	NSD2 inh	UCH37 DUB inh
CN(C)S(=O)(=O)c1ccc(C(=O)Nc2nc(-c3cc4ccccc4o3)cs2)cc1	-2.1	-1.7	0.1	1.4	-279.6
Cc1cc(/C=C(\C#N)C(N)=O)c(C)n1-c1ccc(N2CCOCC2)c([N+](=O)[O-])c1	.	.	.	3.7	6.9
Cc1cc(C)n(C(=O)c2cccc([N+](=O)[O-])c2C)n1	33.7*	1.3	0.1	0.1	3.2
COCCNC(=O)C(C)Oc1ccccc1 (configuration not stated)	-1.1	0.3	43.1*	-0.8	-1.0
O=S(=O)(c1ccc(F)cc1)N1CCCCN2[C@@H](CO)[C@H](c3ccc(-c4ccccc4F)cc3)[C@@H]2C1	22.0*	-0.1	0.1	.	.
CCc1cccc(CC)c1NC(=S)N1CCn2cccc2C1c1ccncc1 (configuration not stated)	17.3*	-2.3	42.2	-0.6	6.2
COC(=O)C1=C(C(=O)OC)[C@@H]2N(C)c3ccc(OC)cc3[C@@]23C[C@@H](C(=O)OC)N(C(=O)c2cccs2)C3=N1	.	.	.	.	41.9*
N#Cc1c(NC(=O)/C=C/c2ccco2)sc2c1CCCC2	-2.5	-3.3	0.1	36.5	-8.2
C[C@H]1CN([C@@H](C)CO)C(=O)c2cc(NC(=O)Cc3cn(C)c4ccccc34)ccc2O[C@H]1CN(C)Cc1ccc(C(=O)Nc2ccccc2N)cc1	20.3*	-1.2	-0.8	.	.
COc1cc(CNC(C)c2ccccc2)c(Br)cc1OCC(N)=O (configuration not stated)	-1.5	80.3*	0.2	-0.2	2.7
O=S(=O)(c1ccc(F)cc1)N1CCCCN2[C@H](C1)[C@@H](c1ccc(-c3ccccc3F)cc1)[C@@H]2CO	13.6	-2.0	0.1	.	.
Cc1cccc(NC(=S)NNC(=O)c2ccccc2Br)c1	.	.	.	1.3	.
COC(=O)c1c(C)[nH]c(C(=O)CC#N)c1C	-1.6	-1.4	43.3*	3.5	1.4
Cc1cccc(-c2ccc([C@H]3[C@H]4CN(Cc5ccncc5)CCCCN4[C@H]3CO)cc2)c1	1.0	0.0	0.0	.	.
COc1ccc(S(=O)(=O)N(C)C[C@@H]2OCCCC[C@@H](C)Oc3ccc(NS(=O)(=O)c4ccc(C)cc4)cc3C(=O)N([C@@H](C)CO)C[C@@H]2C)cc1	22.6*	0.0	0.4	.	.
Cc1cc(C)n(-c2nnc(C)n2N=Cc2ccccc2OCc2ccccc2Cl)n1	.	.	.	.	1.2
CC1CCCC(NC(=O)COC(=O)CCC(=O)c2cccs2)C1C (configuration not stated)	0.1	-0.8	0.2	0.4	0.5
O=C(NN=Cc1ccccc1O)c1cc[n+]([O-])cc1	.	.	.	.	8.9
CCOC(=O)N(C)C[C@H]1OCc2cn(nn2)CCCC(=O)N([C@@H](C)CO)C[C@H]1C	-4.9	-0.6	0.4	.	.
CCC(NS(=O)(=O)c1ccc(C)cc1)C(=O)O (configuration not stated)	.	.	.	-1.5	1.2
O=C1Cc2cccc(=O)c(O)c2C(=O)O1	4.6	38.4*	-0.1	22.9	.
CO[C@H](CN(C)Cc1nccs1)[C@@H](C)CN([C@@H](C)CO)S(=O)(=O)c1ccc(C)cc1	19.3*	2.9	0.3	.	.
CCC(C)C(NC(=O)OC(C)(C)C)C(=O)NC(CC(C)C)C(N)=O (configuration not stated)	.	.	.	-2.1	3.0
Cc1cccc(S(=O)(=O)N2C[C@H](O)COC[C@H]3O[C@@H](CC(=O)Nc4ccc(-c5ccccc5)cc4)CC[C@@H]32)c1	.	.	0.2	.	.
COCCNC(=O)[C@@H]1[C@@H](CO)[C@@H]2Cn3c(ccc(-c4ccc(OC)cc4)c3=O)[C@H]1N2C(=O)NC(C)C	-83.0	-1.5	0.2	.	.
SMILES	SIRT5 block	Casp6 inh	FGF22 binding	NSD2 inh	UCH37 DUB inh
Cc1cc(C)cc(C(=O)N[C@@H](C)C(=O)N2CCC3(CC2)NCCc2[nH]cnc23)c1	-5.4	-4.9	43.4*	-8.2	1.3
C[C@@H]1CN([C@H](C)CO)C(=O)Cc2cc(NC(=O)Nc3ccc(F)cc3)ccc2O[C@@H]1CN(C)S(=O)(=O)c1cccs1	3.5	-1.4	-0.3	.	.
Fc1ccccc1C=NNc1nc(-c2ccccn2)nc2ccccc12	.	.	.	.	4.3
Cc1cccc(C(=O)Nc2ccc(NC(=O)c3cccc(C)c3)cc2)c1	4.2	-2.6	-0.2	-2.0	.
CCN(CC)C(=O)C1=C(C)N(Cc2ccc(OC)cc2)C(=O)C(CC(=O)NCCCN(C)C)C1 (configuration not stated)	.	-16.4	43.6*	.	.
COc1ccc(CN(C)C[C@H]2Oc3ccc(NS(=O)(=O)c4ccccc4)cc3CC(=O)N([C@@H](C)CO)C[C@@H]2C)cc1	16.7*	.	-0.4	.	.
c1ccc(CNc2nc(-c3cccnc3)nc3ccccc23)cc1	0.6	0.3	-0.3	-1.3	3.0
CCSc1nnc(NC(=O)c2ccc3ccccc3n2)s1	.	.	.	0.5	2.3
O=C(COC(=O)/C=C/c1ccc(Cl)cc1)NC1CCCCCC1	-2.9	-1.9	0.1	9.1	3.9
O=C(NNc1cccc(Cl)n1)Nc1ccc(F)cc1	4.8	-3.3	43.8*	-3.7	0.1
c1ccn(-c2ncnc3sc4c(c23)CCCC4)c1	.	.	.	10.9	4.8
N[C@@H](CO)c1nnc([C@H](Cc2ccc(O)cc2)NC(=O)C2CCNCC2)o1	28.2*	-9.7	-0.1	.	-1.3
CCc1nnc(NC(=O)CSc2n[nH]c(-c3ccccc3O)n2)s1	0.1	2.4	1.8*	-1.8	1.6
O=C(O)c1ccc(NC2=C(n3nnc4ccccc43)C(=O)c3ccccc3C2=O)cc1	5.3	82.6*	0.4	.	.
O=C(CSc1nnc(-c2ccco2)n1-c1ccccc1Cl)Nc1cccc(C(=O)O)c1	0.8	55.4*	0.0	6.8	4.0
COc1ccc(NC(=O)N(C)C[C@H]2Oc3c(NC(=O)c4nc5ccccc5s4)cccc3C(=O)N([C@H](C)CO)C[C@H]2C)cc1	6.3	-3.1	0.2	.	.
O=C(C[C@@H]1CC[C@H](NC(=O)c2ccncc2)[C@H](CO)O1)NCCc1ccncc1	0.9	1.8	0.1	.	.
CCCNC(=O)[C@@H]1[C@@H](CO)[C@@H]2Cn3c(ccc(-c4ccccc4F)c3=O)[C@H]1N2C(C)=O	-12.9	-1.8	1.1	.	.
